Test results taken from ChEMBL document CHEMBL3272030, “Synthesis and biological properties of some spin-labeled 9-aminoacridines” (J Med Chem, 1976).
The source made the active and inactive calls. The rule behind the calls is not given here.

How the values were obtained:
[1] = tested on: L1210; test: Cytotoxicity against mouse L1210 cells assessed as growth inhibition at 1 ug/ml after 24 hrs; type: functional
Summary of the method: (§1)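 L1210 leukemia cells seeded at 10^5 cells/ml and grown in static culture in RPMI 1630 medium with fetal calf serum. Drug tested at 0.01–100 µg/ml, with 24 h and 48 h exposures. Read-out is percent inhibition of growth. Assays were run in triplicate, and values are the mean of two separate experiments.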

[2] = tested on: L1210; test: Cytotoxicity against mouse L1210 cells assessed as growth inhibition at 0.01 ug/ml after 24 hrs; type: functional; summary of the method: as §1
[3] = tested on: L1210; test: Cytotoxicity against mouse L1210 cells assessed as growth inhibition at 0.01 ug/ml after 48 hrs; type: functional; summary of the method: as §1
[4] = tested on: L1210; test: Cytotoxicity against mouse L1210 cells assessed as growth inhibition at 100 ug/ml after 48 hrs; type: functional; summary of the method: as §1
[5] = tested on: L1210; test: Cytotoxicity against mouse L1210 cells assessed as growth inhibition at 1 ug/ml after 48 hrs; type: functional; summary of the method: as §1
[6] = tested on: L1210; test: Cytotoxicity against mouse L1210 cells assessed as growth inhibition at 0.1 ug/ml after 24 hrs; type: functional; summary of the method: as §1
[7] = tested on: L1210; test: Cytotoxicity against mouse L1210 cells assessed as growth inhibition at 100 ug/ml after 24 hrs; type: functional; summary of the method: as §1
[8] = tested on: L1210; test: Cytotoxicity against mouse L1210 cells assessed as growth inhibition at 10 ug/ml after 48 hrs; type: functional; summary of the method: as §1
[9] = tested on: L1210; test: Cytotoxicity against mouse L1210 cells assessed as growth inhibition at 10 ug/ml after 24 hrs; type: functional; summary of the method: as §1
[10] = tested on: L1210; test: Cytotoxicity against mouse L1210 cells assessed as growth inhibition at 0.1 ug/ml after 48 hrs; type: functional; summary of the method: as §1
[11] = molecular target: T1, Bacterial DNA-directed RNA polymerase (Bacteria) (UniProt P0A8V2+P0A7Z4+P0A8T7+P0A800); test: Stimulation of Escherichia coli DNA-primed RNA polymerase activity using [8-14C]ATP at 100 ug/ml by scintillation counting; type: protein-complex assay
T1 sequence (P0A7Z4 whole entry partner): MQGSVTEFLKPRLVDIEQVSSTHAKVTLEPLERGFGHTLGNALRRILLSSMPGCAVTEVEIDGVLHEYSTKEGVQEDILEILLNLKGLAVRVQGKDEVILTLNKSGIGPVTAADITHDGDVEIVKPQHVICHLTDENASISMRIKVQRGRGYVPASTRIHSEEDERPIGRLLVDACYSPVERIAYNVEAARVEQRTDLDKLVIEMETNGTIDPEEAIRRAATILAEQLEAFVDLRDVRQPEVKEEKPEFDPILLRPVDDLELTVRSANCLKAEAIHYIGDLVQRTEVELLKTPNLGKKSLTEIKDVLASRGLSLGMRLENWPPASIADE
T1 sequence (P0A800 2-91 partner limits assumed): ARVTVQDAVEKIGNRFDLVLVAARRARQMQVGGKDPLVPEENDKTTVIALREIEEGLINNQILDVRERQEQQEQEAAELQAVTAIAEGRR
T1 sequence (P0A8T7 whole entry partner): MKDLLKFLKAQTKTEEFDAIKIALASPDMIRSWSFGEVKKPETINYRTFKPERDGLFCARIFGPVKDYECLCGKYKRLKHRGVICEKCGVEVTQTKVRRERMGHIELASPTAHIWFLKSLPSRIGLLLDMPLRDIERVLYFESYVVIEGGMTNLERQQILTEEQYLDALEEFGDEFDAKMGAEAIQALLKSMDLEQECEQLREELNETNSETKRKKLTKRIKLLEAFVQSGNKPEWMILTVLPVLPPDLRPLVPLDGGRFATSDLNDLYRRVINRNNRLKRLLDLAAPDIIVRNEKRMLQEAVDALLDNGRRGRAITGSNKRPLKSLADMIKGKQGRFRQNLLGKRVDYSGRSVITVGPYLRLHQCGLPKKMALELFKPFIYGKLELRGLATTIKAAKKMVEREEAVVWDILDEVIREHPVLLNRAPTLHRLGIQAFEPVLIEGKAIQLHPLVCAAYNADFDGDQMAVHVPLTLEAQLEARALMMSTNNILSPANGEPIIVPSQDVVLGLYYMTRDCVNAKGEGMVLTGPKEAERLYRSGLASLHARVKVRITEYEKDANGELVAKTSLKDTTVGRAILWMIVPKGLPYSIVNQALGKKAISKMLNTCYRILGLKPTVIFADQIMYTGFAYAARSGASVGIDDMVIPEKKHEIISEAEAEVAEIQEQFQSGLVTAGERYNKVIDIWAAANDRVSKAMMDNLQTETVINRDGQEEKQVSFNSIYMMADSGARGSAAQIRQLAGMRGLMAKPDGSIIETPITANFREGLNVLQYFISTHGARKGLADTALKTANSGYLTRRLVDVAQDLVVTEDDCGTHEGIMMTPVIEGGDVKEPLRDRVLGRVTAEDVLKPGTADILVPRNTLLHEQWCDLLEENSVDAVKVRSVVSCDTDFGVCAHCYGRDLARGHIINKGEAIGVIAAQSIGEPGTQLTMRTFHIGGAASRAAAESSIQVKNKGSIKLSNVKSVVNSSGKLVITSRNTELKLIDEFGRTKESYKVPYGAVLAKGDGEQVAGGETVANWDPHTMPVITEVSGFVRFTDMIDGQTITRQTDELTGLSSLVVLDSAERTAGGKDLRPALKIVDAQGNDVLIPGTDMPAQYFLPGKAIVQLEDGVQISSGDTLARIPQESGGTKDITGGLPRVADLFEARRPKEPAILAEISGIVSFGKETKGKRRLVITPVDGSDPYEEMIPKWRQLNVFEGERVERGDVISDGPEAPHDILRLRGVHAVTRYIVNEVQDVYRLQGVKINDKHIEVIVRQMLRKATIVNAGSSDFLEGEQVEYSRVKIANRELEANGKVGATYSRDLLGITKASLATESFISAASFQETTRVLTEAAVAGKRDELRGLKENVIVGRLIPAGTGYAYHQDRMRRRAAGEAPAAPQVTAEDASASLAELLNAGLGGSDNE
T1 sequence (P0A8V2 whole entry): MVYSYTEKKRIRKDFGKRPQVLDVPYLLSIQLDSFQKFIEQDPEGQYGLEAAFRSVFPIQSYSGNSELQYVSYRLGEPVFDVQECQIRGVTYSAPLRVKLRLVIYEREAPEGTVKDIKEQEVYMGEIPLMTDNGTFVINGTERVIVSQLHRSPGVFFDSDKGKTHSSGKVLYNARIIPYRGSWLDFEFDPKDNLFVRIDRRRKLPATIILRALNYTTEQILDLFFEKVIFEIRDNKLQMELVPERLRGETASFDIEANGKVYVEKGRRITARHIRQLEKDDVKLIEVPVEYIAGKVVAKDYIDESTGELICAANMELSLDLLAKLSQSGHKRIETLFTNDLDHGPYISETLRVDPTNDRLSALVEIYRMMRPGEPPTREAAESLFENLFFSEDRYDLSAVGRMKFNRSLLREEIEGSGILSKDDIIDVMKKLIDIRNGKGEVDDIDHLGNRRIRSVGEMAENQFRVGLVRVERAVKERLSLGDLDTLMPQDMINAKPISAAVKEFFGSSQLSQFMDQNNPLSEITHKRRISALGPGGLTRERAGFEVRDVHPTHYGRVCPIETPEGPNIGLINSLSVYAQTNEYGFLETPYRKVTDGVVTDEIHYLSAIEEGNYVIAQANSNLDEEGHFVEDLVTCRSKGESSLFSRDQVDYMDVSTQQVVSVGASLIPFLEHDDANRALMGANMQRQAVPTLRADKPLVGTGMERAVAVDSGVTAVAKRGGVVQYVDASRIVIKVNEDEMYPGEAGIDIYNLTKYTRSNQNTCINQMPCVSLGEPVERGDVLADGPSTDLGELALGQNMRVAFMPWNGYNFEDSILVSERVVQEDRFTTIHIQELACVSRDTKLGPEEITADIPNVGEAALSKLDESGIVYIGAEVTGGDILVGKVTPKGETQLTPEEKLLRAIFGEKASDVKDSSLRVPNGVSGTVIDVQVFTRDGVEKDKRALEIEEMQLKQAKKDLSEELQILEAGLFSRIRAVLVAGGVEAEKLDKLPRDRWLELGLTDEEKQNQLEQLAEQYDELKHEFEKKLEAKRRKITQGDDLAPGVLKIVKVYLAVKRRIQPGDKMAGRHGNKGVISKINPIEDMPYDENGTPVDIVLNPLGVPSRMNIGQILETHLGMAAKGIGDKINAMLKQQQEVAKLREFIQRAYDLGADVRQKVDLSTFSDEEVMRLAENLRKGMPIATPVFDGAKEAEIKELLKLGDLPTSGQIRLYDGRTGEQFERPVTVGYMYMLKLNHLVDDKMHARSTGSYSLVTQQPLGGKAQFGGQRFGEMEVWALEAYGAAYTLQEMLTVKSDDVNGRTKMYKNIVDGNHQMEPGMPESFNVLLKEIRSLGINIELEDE
Summary of the method: (§2)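 Commercial E. coli RNA polymerase was used, with calf thymus DNA template (3.65 µg) in 0.125 ml containing Tris-HCl pH 8.0, MgCl2, β-mercaptoethanol, CTP/UTP/GTP (0.019 µmol each) and [8-14C]ATP (0.019 µmol). Compound in DMSO was added before the enzyme; controls received DMSO. Mixtures were incubated 10 min at 37°. Acid-insoluble label was collected by filter-disk assay and counted by liquid scintillation.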

[12] = molecular target: T1, Bacterial DNA-directed RNA polymerase (Bacteria); test: Stimulation of Escherichia coli DNA-primed RNA polymerase activity using [8-14C]ATP at 25 ug/ml by scintillation counting; type: protein-complex assay; summary of the method: as §2
[13] = tested on: Calf thymus DNA; test: Binding affinity to calf thymus DNA assessed as decrease in DNA sedimentation coefficient at 5.2 x 10^-6 M relative to untreated control; type: nucleic-acid assay; conditions: Bos taurus
Summary of the method: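 Calf thymus DNA was mixed with compound at 5.2 × 10^-6 M and incubated 30 min at about 22°. Sedimentation was run in an analytical ultracentrifuge at 20°, with UV scanning at 260 nm. Each run included a drug-free DNA control. Sedimentation coefficients were not corrected for density or viscosity.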

[14] = molecular target: T1, Bacterial DNA-directed RNA polymerase (Bacteria); test: Stimulation of Escherichia coli DNA-primed RNA polymerase activity using [8-14C]ATP at 200 ug/ml by scintillation counting; type: protein-complex assay; summary of the method: as §2
[15] = molecular target: T1, Bacterial DNA-directed RNA polymerase (Bacteria); test: Stimulation of Escherichia coli DNA-primed RNA polymerase activity using [8-14C]ATP at 400 ug/ml by scintillation counting; type: protein-complex assay; summary of the method: as §2
[16] = molecular target: T1, Bacterial DNA-directed RNA polymerase (Bacteria); test: Stimulation of Escherichia coli DNA-primed RNA polymerase activity using [8-14C]ATP by scintillation counting; type: protein-complex assay; summary of the method: as §2
[17] = molecular target: T1, Bacterial DNA-directed RNA polymerase (Bacteria); test: Stimulation of Escherichia coli DNA-primed RNA polymerase activity using [8-14C]ATP at 50 ug/ml by scintillation counting; type: protein-complex assay; summary of the method: as §2
[18] = molecular target: T1, Bacterial DNA-directed RNA polymerase (Bacteria); test: Inhibition of Escherichia coli DNA-primed RNA polymerase activity using [8-14C]ATP at 200 ug/ml by scintillation counting; type: protein-complex assay; set-up: scale not given: the % may be the effect or the level left; summary of the method: as §2
[19] = molecular target: T1, Bacterial DNA-directed RNA polymerase (Bacteria); test: Inhibition of Escherichia coli DNA-primed RNA polymerase activity using [8-14C]ATP at 50 ug/ml by scintillation counting; type: protein-complex assay; set-up: scale not given: the % may be the effect or the level left; summary of the method: as §2
[20] = molecular target: T1, Bacterial DNA-directed RNA polymerase (Bacteria); test: Inhibition of Escherichia coli DNA-primed RNA polymerase activity using [8-14C]ATP at 25 ug/ml by scintillation counting; type: protein-complex assay; set-up: scale not given: the % may be the effect or the level left; summary of the method: as §2
[21] = molecular target: T1, Bacterial DNA-directed RNA polymerase (Bacteria); test: Inhibition of Escherichia coli DNA-primed RNA polymerase activity using [8-14C]ATP at 100 ug/ml by scintillation counting; type: protein-complex assay; set-up: scale not given: the % may be the effect or the level left; summary of the method: as §2
[22] = molecular target: T1, Bacterial DNA-directed RNA polymerase (Bacteria); test: Inhibition of Escherichia coli DNA-primed RNA polymerase activity using [8-14C]ATP at 400 ug/ml by scintillation counting; type: protein-complex assay; set-up: scale not given: the % may be the effect or the level left; summary of the method: as §2
[23] = molecular target: Bacterial DNA-directed RNA polymerase (Bacteria, UniProt P0A7Z4+P0A800+P0A8T7+P0A8V2); test: Inhibition of Escherichia coli DNA-primed RNA polymerase activity using [8-14C]ATP by scintillation counting; type: protein-complex assay; summary of the method: as §2
[24] = tested on: Calf thymus DNA; test: Binding affinity to calf thymus DNA by ESR spectrum; type: nucleic-acid assay; conditions: Bos taurus
[25] = tested on: Calf thymus DNA; test: Binding affinity to calf thymus DNA assessed as decrease in DNA sedimentation coefficient at 20 x 10^-6 M relative to untreated control; type: nucleic-acid assay; conditions: Bos taurus

Structure (SMILES) | Activity [11] [%] | Activity [12] [%] | growth inhibition (GI) [1] [%] | growth inhibition (GI) [2] [%] | Ratio [13] | Activity [14] [%] | growth inhibition (GI) [3] [%] | Activity [15] [%] | growth inhibition (GI) [4] [%] | growth inhibition (GI) [5] [%] | growth inhibition (GI) [6] [%] | growth inhibition (GI) [7] [%] | growth inhibition (GI) [8] [%] | growth inhibition (GI) [9] [%] | growth inhibition (GI) [10] [%] | Activity [18] [%] | Activity [19] [%] | Activity [20] [%] | Activity [21] [%] | Activity [22] [%] | other results
COc1cc(NS(C)(=O)=O)ccc1Nc1c2ccccc2nc2ccccc12 [AMSACRINE] | – | – | – | – | – | – | – | – | – | – | – | – | – | – | – | – | – | – | – | – | inhibition of growth at 1 µg/mL ([1]; L1210, 24 h, read-out: GI): 42%; inhibition of growth at 0.01 µg/mL ([2]; L1210, 24 h, read-out: GI): 6%; inhibition of growth at 0.01 µg/mL ([3]; L1210, 48 h, read-out: GI): 8%; inhibition of growth at 100 µg/mL ([4]; L1210, 48 h, read-out: GI): 92%; inhibition of growth at 1 µg/mL ([5]; L1210, 48 h, read-out: GI): 82%; inhibition of growth at 0.1 µg/mL ([6]; L1210, 24 h, read-out: GI): 29%; inhibition of growth at 100 µg/mL ([7]; L1210, 24 h, read-out: GI): 57%; inhibition of growth at 10 µg/mL ([8]; L1210, 48 h, read-out: GI): 87%; inhibition of growth at 10 µg/mL ([9]; L1210, 24 h, read-out: GI): 50%; inhibition of growth at 0.1 µg/mL ([10]; L1210, 48 h, read-out: GI): 75%
COc1ccc2nc3cc(Cl)ccc3c(NCC3CC(C)(C)N([O])C3(C)C)c2c1 (stereo unspecified) | 106 | 112 | 6 | 10 | 1.04 | 102 | 7 | 107 | 74 | 19 | 0 | 40 | 76 | 35 | 5 | – | – | – | – | – | Activity [16]: Dose-dependent effect; Activity [17]: 106%
CC1(C)CC(Nc2c3ccccc3nc3ccccc23)CC(C)(C)N1[O] | – | – | 27 | 0 | 1.04 | – | 2 | – | 87 | 56 | 1 | 53 | 84 | 49 | 7 | 21 | 77 | 96 | 36 | 9 | –
CC1(C)CC(CNc2c3ccccc3nc3ccccc23)C(C)(C)N1[O] (stereo unspecified) | – | – | 12 | 0 | 1.08 | – | 3 | – | 82 | 29 | 3 | 48 | 79 | 46 | 2 | 22 | 70 | 87 | 45 | 10 | –
CCN(CC)CCCC(C)Nc1c2ccc(Cl)cc2nc2ccc(OC)cc12 (stereo unspecified) [QUINACRINE] | – | – | – | – | – | – | – | – | – | – | – | – | – | – | – | – | – | – | – | – | IC50 [23]: 20 µM
COc1ccc2nc3cc(Cl)ccc3c(NC3CC(C)(C)N([O])C(C)(C)C3)c2c1 | 129 | 108 | 9 | 3 | 1.02 | 125 | 8 | 116 | 78 | 24 | 12 | 6 | 63 | 11 | 7 | – | – | – | – | – | Activity [24]: Active; Activity [16]: Dose-dependent effect; Activity [17]: 120%
CC1(C)CC(NCCCNc2c3ccccc3nc3ccccc23)CC(C)(C)N1[O] | – | – | 10 | 0 | – | – | 0 | – | 86 | 16 | 0 | 47 | 87 | 56 | 0 | 20 | 42 | 71 | 31 | 12 | –
Nc1c2ccccc2nc2ccccc12 | – | – | – | – | – | – | – | – | – | – | – | – | – | – | – | 4 | 31 | 40 | 31 | 1.8 | –
COc1ccc2nc3cc(Cl)ccc3c(NC3CC(C)(C)N([O])C(C)(C)C3)c2n1 | 110 | 108 | 0 | 0 | 1.05 | 114 | 0 | 108 | 38 | 0 | 0 | 0 | 15 | 0 | 0 | – | – | – | – | – | Activity [16]: Dose-dependent effect; Activity [17]: 110%
Nc1ccc2cc3ccc(N)cc3nc2c1 | – | – | – | – | – | – | – | – | – | – | – | – | – | – | – | – | – | – | – | – | Ratio [25]: 1.13
